# STAT1 inh: inhibitors of IFN-gamma induced STAT1 signaling. NIH 3T3 STAT1-luciferase reporter, luminescence. inhibition, % at 5.5 µM. hit rate 0.35% among 200,000. AID 920;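 active = inhibition above a set limit, the mean inhibition across all tested compounds plus 3 SD, cut at about 34% in these data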
# STAT3 activator: STAT3 signaling activation | U3A cells, IL-6 STAT3-luciferase reporter, luminescence; 100% = signal with IL-6 EC80 alone | activation (% of control), % at 5.6 µM | hit rate 0.91% among 190,000;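 active = activation above the screen-wide mean of compound activation plus 3 SD, cut at about 130% in these data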
#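 Material: STAT3-luciferase reporter U3A cells. Controls: IL-6-treated wells, 100% activation. Read-out: % activation versus median of IL-6-stimulated wells. Probe or stimulus: IL-6 stimulus at 33 ng/mL final. Timing: compound 1 h, then IL-6 6 h at 37 °C. Signal: reporter luminescence signal.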
# NF-kB neuron act: NF-kB expression increase, human neuronal cells; NF-kB reporter expression; stronger effect = higher value; fold change at 12.5 µM; hit rate 1.6% among 190,000; AID 1239; in the data active = fold change above about 3.3
# APP 5'UTR act: APP 5'UTR luciferase reporter activation. SH-SY5Y APP 5'UTR luciferase reporter, luminescence; zero percent = DMSO vehicle wells. activation, % at 2 µM. hit rate 1% among 190,000;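 active = activation above a set limit, based on mean plus 3 SD of controls, cut at about 140% in these data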
# STAT1 act: STAT1 signaling activation | NIH 3T3 STAT1-luciferase reporter, IFN-gamma, luminescence; 100% = IFN-gamma alone, no compound | activation (% of control), % at 5.5 µM | hit rate 2.6% among 200,000;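 active = activation above the screen-wide mean activation plus 3 SD, cut at about 130% in these data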
# STAT3 blocker: reduces IL-6 driven STAT3 reporter signal | U3A cells, IL-6 STAT3-luciferase reporter, luminescence; host cell line lacks STAT1 | inhibition, % at 5.5 µM | hit rate 0.89% among 190,000;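 active = inhibition above the mean inhibition across all screened compounds plus 3 SD, cut at about 44% in these data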
# STAT1 act conf: STAT1 activation, confirmation assay; shares compounds with STAT1 act; NIH 3T3 STAT1-luciferase reporter, IFN-gamma potentiation, luminescence; 100% = IFN-gamma EC80 alone, no compound; activation (% of control), % at 5.7 µM; hit rate 97% among 1,200;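 active = activation above a set limit carried over from the earlier primary STAT1 screen, cut at about 140% in these data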
# NFkB act: activates NF-kappaB, counter-screen to STAT1 activators; hit rate 43% among 1,200; shares compounds with STAT1 act; activation (% of control), % at 5.7 µM; HEK293T NF-kB luciferase reporter, TNF-alpha stimulated, luminescence; 100% = TNF-alpha with vehicle only;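 active = activation above the mean of solvent-only control wells plus 3 SD, set per campaign, cut at about 130% in these data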;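 also: TNF-alpha given at a submaximal dose yielding about 80% of full reporter signal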
# STAT3 act 2: human STAT3 activation in STAT1 activator counter-screen; shares compounds with STAT1 act; U3A cells STAT3-luciferase reporter, IL-6, luminescence; cells lack STAT1; 100 = IL-6 alone, no compound effect; activation (% of control), % at 5.7 µM; hit rate 46% among 1,200;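 active = activation above the solvent-only control well mean plus 3 SD, set per plate batch, cut at about 110% in these data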;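 also: higher means more STAT3 reporter activation so hits are non-selective activators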
# Numbers stand for hits; . = inactive; / = no result shown. Hits are enriched below; roughly 4.9% of the tested compounds scored in any of these assays.
SMILES,STAT1 inh,STAT3 activator,NF-kB neuron act,APP 5'UTR act,STAT1 act,STAT3 blocker,STAT1 act conf,NFkB act,STAT3 act 2
N#Cc1ccsc1NC(=O)COC(=O)c1cc2ccccc2cc1O,.,.,.,.,.,.,/,/,/
COc1ccc2c(c1)CC/C2=N\OC(=O)c1ccccc1C,.,.,5.9,153,159,.,182,134,.
Cc1ccc(NC(=O)C(=O)NNC(=O)c2cccs2)cc1,.,.,.,.,.,.,/,/,/
O=C(COc1ccc(Cl)cc1[N+](=O)[O-])NC1CCCCC1,.,.,/,.,160,.,167,.,111
CC(C)(C)c1ccc(OCCn2ccccc2=O)cc1,.,.,5.5,.,177,.,197,.,117
Cc1c(C(=O)OC2CCCC2C)[nH]c2c1C(=O)CCC2 (stereo not drawn),.,.,.,.,.,.,/,/,/
COc1ccc(CN2CCN(Cc3csc(C(C)=O)c3)CC2CCO)c(C)c1C (stereo not drawn),.,.,.,.,.,.,/,/,/
C=CCn1c(SCC(=O)Nc2ccc(-c3nc4ccc(C)cc4s3)cc2)nnc1-c1ccccc1,.,.,.,146.0,155.6,.,198.2,.,.
COc1cc(/C=N/NC(=O)CN2CCCCC2)ccc1OCc1ccc(Br)cc1,.,.,4.48,.,175.6,.,177.9,136.3,119.2
Cc1nc(N)sc1-c1csc(Nc2ccccn2)n1,.,.,.,.,169,.,183,.,129
CCCc1cc2c(=O)n(NC(=O)c3nn(C)cc3[N+](=O)[O-])c(C)nc2s1,.,.,.,.,.,.,/,/,/
CC(C)N(Cc1ccccc1)C(=O)COC(=O)c1ccc2c(c1)OCCO2,.,.,.,.,.,.,/,/,/
COc1ccccc1CC(=O)Nc1ccc2c(c1)C(=O)NC2=O,.,.,.,.,.,.,/,/,/
N/C(=N\c1nc2ccccc2o1)NC(=O)c1ccccc1F,.,.,.,.,151,.,162,.,119
COc1ccc2c(C)nc(Nc3nc(C)c(C)c(=O)[nH]3)nc2c1,.,.,.,.,200,.,174,.,111
COc1ccc(C2=Nn3c(nnc3-c3ccncc3)SC2)cc1OC,.,.,.,.,.,.,/,/,/
Cc1cc(NCCN2CCOCC2)n2ncc(-c3ccc(Cl)cc3)c2n1,.,.,/,.,.,.,/,/,/
CCOC(=O)c1ccc(N2C(=O)C(CC(N)=O)N(CCc3ccc(OC)c(OC)c3)C2=S)cc1 (stereo not drawn),.,.,.,.,.,.,/,/,/
O=C(NC(=S)Nc1ccc2c(c1)OCCO2)c1cccc(Br)c1,.,.,4.8,.,153,.,176,133,118
c1ccc(-n2nnc(-c3cccnc3)n2)cc1,.,/,.,.,152,/,165,.,.
CCOC(=O)c1sc2nc(-c3ccccc3)ccc2c1N,.,.,.,174,174,.,272,.,.
Cc1nc2ccc3nc(NC(=O)c4ccco4)sc3c2s1,.,.,/,.,163.8,.,169.6,.,.
N#CC(C#N)=C1NC2(CCCC2)Cc2ccccc21,.,.,.,.,.,.,/,/,/
O=C1CC(/C=C/c2ccc(Cl)cc2)=Nc2ccccc2N1,.,.,3.65,.,176.9,.,198.4,145.4,120.4
O=c1[nH][nH]c2cc(=O)n(-c3ccc(Cl)cc3)nc12,.,.,.,.,.,.,/,/,/
SMILES,STAT1 inh,STAT3 activator,NF-kB neuron act,APP 5'UTR act,STAT1 act,STAT3 blocker,STAT1 act conf,NFkB act,STAT3 act 2
Cc1ccc(/C(N)=N/OC(=O)c2cccs2)cc1,.,.,.,/,164,.,188,142,116
COC(=O)c1c(-c2cccnc2)csc1NC(=O)c1cc(C)on1,.,.,.,.,152,.,202,137,127
Oc1ccc(/C=N/Nc2ccc(C(F)(F)F)cn2)cc1,.,.,4.8,.,168,.,172,.,.
N#Cc1c(/N=C/N2CCOCC2)sc2c1CCCCC2,.,.,4.9,.,155,.,194,.,126
c1ccc(-c2ccccc2-c2nc(-c3cccnc3)no2)cc1,.,.,.,.,.,.,/,/,/
CC(=O)Nc1cccc(NC(=O)c2cc3ccccc3o2)c1,.,.,3.44,.,156.5,.,178.3,135.5,.
c1ccc2c(c1)OCCOCCOc1ccccc1OCCOCCO2,.,.,.,.,.,.,/,/,/
COC(=O)c1ccc(NC(=S)Nc2ccccn2)cc1,.,.,.,/,164.7,.,189.6,134.6,.
CC(Sc1nc(-c2ccccc2)cs1)C(=O)Nc1ccc(Cl)cn1 (stereo not drawn),.,.,.,.,.,.,/,/,/
CC(C)CC(=O)Nc1ccc2nn(-c3ccccc3)nc2c1,.,.,6.3,179,177,.,224,149,.
c1ccc(Nc2nc(-c3ccccn3)cs2)cc1,.,.,7.45,204.7,157.7,.,225.9,150.3,125.7
O=S(=O)(c1cccs1)N1CCN(Cc2nc3ccccc3s2)CC1,.,.,.,.,.,.,/,/,/
Nc1cccn2c(-c3ccc(Cl)c(Cl)c3)cnc12,.,.,11.9,210.8,150.9,.,.,.,158.8
O=C(/C=C/c1cccc(F)c1)N1CCc2ccccc21,.,.,.,200,199,.,238,.,.
COc1ccc(NC(=S)Nc2ccccc2SC)c(OC)c1,.,.,.,.,.,.,/,/,/
C1CCN(Cc2nnnn2CC2CCCO2)CC1 (stereo not drawn),.,.,.,.,.,.,/,/,/
O=C(CC1CS(=O)(=O)CC1CC(=O)Nc1ccc2c(c1)OCCO2)Nc1ccc2c(c1)OCCO2 (stereo not drawn),.,.,.,.,.,.,/,/,/
C/C(=N\Nc1nc2ccccc2s1)c1cccs1,.,.,4.2,177,164,.,249,.,160
COc1ccc(NC(=O)c2cc(C(C)C)on2)cc1OC,.,.,.,.,.,.,/,/,/
CC(C)Cn1c(-c2cccs2)nc2ccccc21,.,.,.,.,.,.,/,/,/
Cc1ccc(-c2nnc(N3CCN(C(=O)c4ccco4)CC3)c3ccccc23)cc1,.,.,.,.,.,.,/,/,/
O=C(NCCCl)Nc1cccnc1Cl,.,.,.,.,.,.,/,/,/
CCn1c(-c2ccccc2)csc1=Nc1ccc(O)cc1,.,.,/,152,163,.,172,.,120
